Active and inactive are the calls of the source. The calls are words filed in the database; no cut-off is given here.
Experiments:
[1] = Growth inhibition of human MCF7/Topo cells after 24 hrs by MTT assay; format: functional, cell-based
Outline: (§1)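 Cells seeded at 5000/well (Ea.hy926 10,000/well) and exposed for 24 h to dilution series of 100 µM–5 pM, with DMSO as solvent control. MTT (0.5 mg/mL final) for 2 h. Formazan dissolved in SDS/acetic acid/DMSO and read at 570 nm against a 630 nm background. Viability taken relative to DMSO controls; IC50 from dose–response curves, mean of four independent experiments.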

[2] = Growth inhibition of human 518A2 cells after 72 hrs by MTT assay; format: functional, cell-based; conditions: 518A2, 72 h
Outline: (§2)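 5000 cells/well exposed for 72 h to dilution series of 100 µM–5 pM, with DMSO as solvent control. MTT 0.5 mg/mL final for 2 h, absorbance at 570/630 nm. Percentage viable cells taken versus DMSO controls; IC50 from dose–response curves, mean of four independent experiments.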

[3] = Growth inhibition of human 518A2 cells after 24 hrs by MTT assay; format: functional, cell-based; conditions: 518A2, 24 h; outline: as §1
HT-29 [4] = experiment: Growth inhibition of combretastatin A-4 resistant human HT-29 cells after 72 hrs by MTT assay; format: functional, cell-based; conditions: HT-29, 72 h; outline: as §2
HT-29 [5] = experiment: Growth inhibition of combretastatin A-4 resistant human HT-29 cells after 24 hrs by MTT assay; format: functional, cell-based; conditions: HT-29, 24 h; outline: as §1
[6] = Growth inhibition of human EAhy926 cells after 24 hrs by MTT assay; format: cell-based; conditions: EA.hy 926, 24 h; outline: as §1
[7] = Growth inhibition of human HCT116 cells expressing wild type p53 after 72 hrs by MTT assay; format: functional, cell-based; conditions: HCT-116, 72 h
Outline: (§3)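 HCT-116 cells, p53 wild-type or p53-/-, seeded at 5000/well and treated 72 h with dilution series (100 µM–5 pM) or DMSO. MTT 0.5 mg/mL for 2 h, absorbance at 570/630 nm. Viability relative to DMSO controls; IC50 from dose–response curves, mean of three independent experiments ± S.D.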

[8] = Growth inhibition of p53 null human HCT116 cells after 72 hrs by MTT assay; format: functional, cell-based; conditions: HCT-116, 72 h; outline: as §3
[9] = Growth inhibition of primary chicken fibroblasts after 48 hrs by MTT assay; format: cell-based; conditions: Gallus gallus, Fibroblast
Outline: (§4)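 Chicken heart fibroblasts explanted from 10-day-old embryos, seeded at 10,000/well; cardiomyocytes seeded at 20,000/well. Dilution series given for 48 h, DMSO as control. MTT 0.5 mg/mL for 2 h, absorbance at 570/630 nm. Viability versus DMSO controls; IC50 from dose–response curves, mean of three independent experiments.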

[10] = Growth inhibition of chicken cardiomyocytes after 48 hrs by MTT assay; conditions: Gallus gallus, Cardiomyocyte; outline: as §4
[11] = Cell cycle arrest in human HCT116 cells expressing wild type p53 assessed as accumulation at subG1 phase at 100 nM after 24 hrs by propidium iodide staining-based flow cytometry (reference value: 7.1%); format: functional; conditions: HCT-116
[12] = Cell cycle arrest in human HCT116 cells expressing wild type p53 assessed as accumulation at G1 phase at 100 nM after 24 hrs by propidium iodide staining-based flow cytometry (reference value: 56.7%); format: functional; conditions: HCT-116
[13] = Cell cycle arrest in human HCT116 cells expressing wild type p53 assessed as accumulation at S phase at 100 nM after 24 hrs by propidium iodide staining-based flow cytometry (reference value: 15.3%); format: functional; conditions: HCT-116
[14] = Cell cycle arrest in human HCT116 cells expressing wild type p53 assessed as accumulation at G2/M phase at 100 nM after 24 hrs by propidium iodide staining-based flow cytometry (reference value: 21%); format: functional; conditions: HCT-116
[15] = Cell cycle arrest in human HCT116 cells expressing wild type p53 assessed as accumulation at G2/M phase at 50 nM after 24 hrs by propidium iodide staining-based flow cytometry (reference value: 21%); format: functional; conditions: HCT-116
[16] = Cell cycle arrest in human MCF7/Topo cells assessed as accumulation at subG1 phase at 100 nM after 24 hrs by propidium iodide staining-based flow cytometry (reference value: 4.6%); format: functional
[17] = Cell cycle arrest in human MCF7/Topo cells assessed as accumulation at G1 phase at 100 nM after 24 hrs by propidium iodide staining-based flow cytometry (reference value: 47.8%); format: functional
[18] = Cell cycle arrest in human MCF7/Topo cells assessed as accumulation at S phase at 100 nM after 24 hrs by propidium iodide staining-based flow cytometry (reference value: 16%); format: functional
[19] = Cell cycle arrest in human HCT116 cells expressing wild type p53 assessed as apoptotic index ratio at 100 nM after 24 hrs by propidium iodide staining-based flow cytometry relative to control; format: functional; conditions: HCT-116
[20] = Cell cycle arrest in human HCT116 cells expressing wild type p53 assessed as apoptotic index ratio at 50 nM after 24 hrs by propidium iodide staining-based flow cytometry relative to control; format: functional; conditions: HCT-116
[21] = Cell cycle arrest in human HCT116 cells expressing wild type p53 assessed as G2/M index ratio at 100 nM after 24 hrs by propidium iodide staining-based flow cytometry relative to control; format: functional; conditions: HCT-116
[22] = Cell cycle arrest in human MCF7/Topo cells assessed as apoptotic index ratio at 100 nM after 24 hrs by propidium iodide staining-based flow cytometry relative to control; format: functional
[23] = Cell cycle arrest in human MCF7/Topo cells assessed as G2/M index ratio at 100 nM after 24 hrs by propidium iodide staining-based flow cytometry relative to control; format: functional
EA.hy 926 [24] = experiment: Antivascular activity in human EAhy926 cells assessed as induction of retraction of cells to nodes at 250 nM after 16 hrs by light microscopic analysis; format: functional, cell-based
Outline: (§5)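 Ea.hy926 cells (100,000/well) were seeded on Matrigel-coated coverslips and allowed 12 h to form vessel-like networks. Test agent (CA-4 100 nM; indoles 250 nM) or DMSO was then added for 16 h, and networks were documented by light microscopy. Viability was checked by 2 h MTT (0.5 mg/mL) relative to DMSO controls.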

EA.hy 926 [25] = experiment: Antivascular activity in human EAhy926 cells assessed as change in cell morphology from stretched to rounded form at 250 nM after 16 hrs by light microscopic analysis; format: functional, cell-based; outline: as §5
[26] = Cytotoxicity against human EAhy926 cells assessed as cell viability at 250 nM after 16 hrs by MTT assay relative to control; format: cell-based, EA.hy 926; conditions: read-out: Activity
Outline: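 Ea.hy926 cells (100,000/well) placed on Matrigel-coated coverslips and left 12 h to form networks, then given 250 nM for 16 h. Viability measured by 2 h incubation with 0.5 mg/mL MTT and formazan absorbance, calculated relative to DMSO controls.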

Chorioallantoic membrane = experiment: Antivascular activity in fertilized white leghorn egg chorioallantoic membrane assessed as disruption of preformed blood vessel at 2.5 to 5 nmol after 24 to 48 hrs by stereomicroscopic analysis; format: functional, tissue-based; conditions: Gallus gallus
[27] = Cytotoxicity against fertilized white leghorn chicken embryos in CAM model assessed as lethality at 5 nmol after 24 hrs relative to control; format: organism-based, Gallus gallus; conditions: in vivo
Outline: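 Day-5 fertilized eggs (37 °C, 50-60% humidity) windowed, with 6 mm silicon rings placed on CAM vessels and incubated a further 24 h. Compound diluted to 500 µM in PBS and pipetted inside the ring (10 µL = 5 nmol); DMSO control. Vessel changes documented by stereomicroscopy at 0, 12 and 24 h.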

Structure (SMILES) | IC50 [1] [nM] | IC50 [2] [nM] | IC50 [3] [nM] | IC50 (HT-29 [4]) [nM] | IC50 (HT-29 [5]) [nM] | IC50 [6] [nM] | IC50 [7] [nM] | IC50 [8] [nM] | IC50 [9] [µM] | IC50 [10] [nM] | Activity [11] [%] | Activity [12] [%] | Activity [13] [%] | Activity [14] [%] | Activity [15] [%] | Activity [16] [%] | Activity [17] [%] | Activity [18] [%] | Ratio [19] | Ratio [20] | other results
COc1cc(-c2ncn(C)c2-c2ccc3c(c2)c(Cl)cn3C)cc(Br)c1OC.Cl | 18.8 | 28.2 | 51.9 | 23.4 | 31.3 | 29.9 | 27.4 | 21.3 | 23 | 3970 | 25.9 | 9 | 5.4 | 59.7 | 17.2 | 24.6 | 14.4 | 8.6 | 19.7 | 10.2 | Ratio [21]: 17.9; Ratio [22]: 21.1; Ratio [23]: 5.5; Activity (EA.hy 926 [24]): Active; Activity (EA.hy 926 [25]): Active; viability at 16 h, 0.25 µM [26]: > 90%; Activity (Chorioallantoic membrane): inactive; mortality at 24 h [27]: 33%
COc1cc(-c2ncn(C)c2-c2ccc3c(c2)c(Cl)cn3C)cc(OC)c1OC | 20.2 | 18.2 | 65.4 | 15.6 | 26.2 | 24.6 | 9.5 | 26.2 | 11.6 | 1870 | 32.4 | 9.3 | 7.8 | 50.5 | 14.6 | 30.7 | 16.5 | 9.9 | 26.1 | 24.4 | Ratio [21]: 14.8; Ratio [22]: 27.2; Ratio [23]: 3.9; Activity (EA.hy 926 [24]): Active; Activity (EA.hy 926 [25]): Active; viability at 16 h, 0.25 µM [26]: > 90%; Activity (Chorioallantoic membrane): inactive; mortality at 24 h [27]: 80%
